Assay outcomes from PubChem.
Many of the other results were omitted from the sample, so hits are more common in it than they were.
Insulin prom act = activators of insulin promoter-driven GFP, primary screen, imaging, TRM-6 cells, eGFP reporter, cell count | plate-scaled: unstimulated 0, stimulated control 100 | 0.81% of 130,000 active | activation, % at 2 µM | AID 1296, 2008;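 active = activation at 2 µM above a set limit, confirmed on inspection of the cell images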;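 note: share of cells whose green reporter signal exceeds an intensity cutoff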
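System – human fetal islet-derived TRM-6 cells with tamoxifen-inducible insulin promoter–eGFP reporter · Amount – 1,000 cells per well · Schedule – overnight tamoxifen, then two-day compound incubation at 37 °C · Detection – high-content imaging of fixed cells with Hoechst nuclear stain · Read-out – percent cells above green-intensity threshold, converted to percent activation versus plate controls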
* marks the source's active call; other numbers are inactive results.

SMILES | Insulin prom act
COc1ccc(/C(N)=N/OC(=O)C2CCC(=O)N2S(=O)(=O)c2ccc(C)cc2)cc1 (stereo unspecified) | 5
CCN(CC)CCNC(C(=O)Nc1cccc(C(C)=O)c1)c1ccccc1 (stereo unspecified) | 7
COc1cc(OC)c(NC(=O)CCNS(=O)(=O)c2ccc3c(c2)oc(=O)n3C)cc1Cl | 0
COc1cc(/C=N/NC(=O)c2ccc(-c3ccccc3)cc2)cc(OC)c1OC | 443*
CCOC(=O)c1cnc(SCc2ccccc2)nc1N | 106
Cc1ccc(/C=C/C(=O)c2ccc(C)cc2)cc1 | 367
CCOC(=O)C1CCCN(C(=O)C2CC(=O)N(c3ccc(C)cc3)C2)C1 (stereo unspecified) | -15
O=C(CCCN1C(=O)c2ccccc2C1=O)OC1CSCC1NC(=O)c1ccccc1 (stereo unspecified) | 8
Cc1ccc(S(=O)(=O)Nc2ccccc2C(=O)Nc2nc(-c3ccc(F)cc3)cs2)cc1 | -5
CN(C)CCCC(C)(O)C(Cc1ccccc1)c1ccccc1 (stereo unspecified) | -8
N#C/C(=C\c1ccc(N2CCOCC2)o1)c1nc2ccccc2[nH]1 | 142*
Cn1cnnc1SCC(=O)Nc1ccc(OCc2ccccc2)cc1 | 0
NC(=O)[C@@H]1CCCCNc2c(I)cc([N+](=O)[O-])cc2C(=O)N[C@@H](CCC(=O)O)C(=O)N[C@@H](CO)C(=O)N1 | -60
Cc1ccc(NS(=O)(=O)c2cc(C(=O)N(C)C)ccc2C)cc1C | -7
COc1cc(C2NC(=O)C(C#N)=C(S)N2c2ccccc2)ccc1OC(C)C (stereo unspecified) | 192
Cc1ccc2cc(CN(Cc3ccco3)C(=S)NCC3CCCO3)c(=O)[nH]c2c1C (stereo unspecified) | -8
O=C1OCCN1C(=O)[C@H]1[C@H](c2ccc([N+](=O)[O-])cc2)C(c2cccc(Cl)c2)=NN1c1ccccc1 | 273*
COc1ccc(NC(=O)[C@@H](NC(=O)c2ccccc2)C(C)C)cc1S(=O)(=O)N1CCCCC1 | -7
Cc1cc(C)n2nc(-c3ccc(F)cc3)nc2n1 | 0
CC(C)N(C(=O)Cn1c(Cl)nc2ccccc21)C(C)C | 0
COc1ccc(CCn2nnnc2C(CC(C)C)N2CCN(c3ncccn3)CC2)cc1OC (stereo unspecified) | -7
Cc1cc(C(=O)NCCN2C(=O)S/C(=C\c3cccs3)C2=O)ccc1[N+](=O)[O-] | 3
Cc1cccc(Nc2ccccc2C(=O)O)c1C | 5
CC(Cl)C(=O)Nc1ccccc1C#N (stereo unspecified) | -3
CCn1cc([N+](=O)[O-])c(C(=O)Nc2nc3ccc(OC)cc3s2)n1 | 0
SMILES | Insulin prom act
CCC(=O)N(c1ccc(F)cc1)C1C=CS(=O)(=O)C1 (stereo unspecified) | 0
O=C(COC(=O)c1ccccc1NS(=O)(=O)c1ccc(Cl)cc1)NCc1ccccc1 | -7
CCOc1ccccc1NC(=O)CN(C)S(=O)(=O)c1cnc[nH]1 | 8
O=C(Nc1ccc(Cl)cc1C(=O)Nc1ccc(Br)cn1)c1ccco1 | 600*
O=C(NCC1CCCO1)NC1CCCCC1 (stereo unspecified) | -7
Cc1ccccc1OCc1nnc(SC(C)C(=O)O)n1Cc1ccccc1 (stereo unspecified) | 141
O=[N+]([O-])c1cc(CN2CCN(c3ccccc3)CC2)c(O)c2ncccc12 | 330*
Cc1ccc(-c2csc(N/N=C/c3ccco3)n2)c(C)c1 | 7
CSc1nsc(SC)c1C(=O)Nc1ccc(C)cc1 | 5
O=S(=O)(Nc1nc2ccccc2nc1Nc1ccc(N2CCOCC2)cc1)c1cc(Cl)ccc1Cl | 0
CCOc1ccc(CN2C(=O)c3ccccc3C2C(=O)NCc2cccnc2)cc1 (stereo unspecified) | 164
CC(=O)c1ccc(N2CCN(C(=S)Nc3cccc(F)c3)CC2)cc1 | 138*
CC1=CC(C)(C)N(C(=O)CSc2nncn2C)c2ccccc21 | 631*
N#Cc1c(NC(=S)NC(=O)c2ccccc2)sc2c1CCN(CCc1ccccc1)C2 | 270*
CCOC(=O)c1cccc(NC(=O)CSc2nnc(CNc3ccc(C)cc3)n2CC)c1 | 0
Oc1c(Cl)cc(Cl)c2cccnc12 | 9
CC1CN(S(=O)(=O)c2cccc(C(=O)Nc3ccc4c(c3)CCC4)c2)CC(C)O1 (stereo unspecified) | -2
CCOC(=O)c1nn(-c2ccccc2)c2nc(-c3ccc(OC)cc3)c(C#N)c(=O)n12 | 7
CC(OC(=O)c1cc2sccc2n1C)C(=O)NCCc1ccccc1 (stereo unspecified) | 6
S=C(NCCc1ccccc1)Nc1cccc2cnccc12 | -73
O=C(Cc1ccc(Br)cc1)N1CCN(c2ccccc2)CC1 | 467*
COc1ccc(/C=N/NC(=O)CN2CCSCC2)cc1C | 3
CCOC(=O)c1sc2nc(N3CCOCC3)c3c(c2c1N)CCN(C)C3 | 500*
N#CC1=C(S)N(c2ccccc2)C2(CCCCC2)NC1=O | 8
